DDE Tn7 FP inh: inhibitors of Tn7 peptide binding to human fibrin DD(E) | P02675 | 0.13% of 370,000 active | inhibition, % at 8.3 µM | FP displacement of FITC-Tn7 peptide from fibrin DD(E); 0% = median of compound wells per plate;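 active means inhibition above the mean of compounds falling within the control limits plus 3 SD of them, cut at about 14% in these data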;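 further: 0% = plate median of compound wells and 100% = 10 µM Aha-Tn7 peptide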
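Test system – human fibrin DD(E) · Times – 10 min preincubation, 3 h with tracer, room temperature · Detection – fluorescence polarization of the labelled Tn7 tracer · Measure – percent inhibition normalized to high-control wells · Benchmarks – high control wells with 10 µM unlabelled Aha-Tn7 peptide (full inhibition) · Repeats – singlicate testing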
ABCB1 inh: inhibitors of human ABCB1 transporter, ABCG2 counter-screen | P08183 | CCRF-Adr cells, JC-1 efflux, flow cytometry | inhibition, % at 6.6 µM | 0.067% of 190,000 active | AID 1326; in the data active means inhibition above about 40%;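 further: 0% = vehicle and 100% = reference inhibitor; higher value means more JC-1 retained so stronger ABCB1 efflux block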
Target sequence (P08183 whole entry, looked up): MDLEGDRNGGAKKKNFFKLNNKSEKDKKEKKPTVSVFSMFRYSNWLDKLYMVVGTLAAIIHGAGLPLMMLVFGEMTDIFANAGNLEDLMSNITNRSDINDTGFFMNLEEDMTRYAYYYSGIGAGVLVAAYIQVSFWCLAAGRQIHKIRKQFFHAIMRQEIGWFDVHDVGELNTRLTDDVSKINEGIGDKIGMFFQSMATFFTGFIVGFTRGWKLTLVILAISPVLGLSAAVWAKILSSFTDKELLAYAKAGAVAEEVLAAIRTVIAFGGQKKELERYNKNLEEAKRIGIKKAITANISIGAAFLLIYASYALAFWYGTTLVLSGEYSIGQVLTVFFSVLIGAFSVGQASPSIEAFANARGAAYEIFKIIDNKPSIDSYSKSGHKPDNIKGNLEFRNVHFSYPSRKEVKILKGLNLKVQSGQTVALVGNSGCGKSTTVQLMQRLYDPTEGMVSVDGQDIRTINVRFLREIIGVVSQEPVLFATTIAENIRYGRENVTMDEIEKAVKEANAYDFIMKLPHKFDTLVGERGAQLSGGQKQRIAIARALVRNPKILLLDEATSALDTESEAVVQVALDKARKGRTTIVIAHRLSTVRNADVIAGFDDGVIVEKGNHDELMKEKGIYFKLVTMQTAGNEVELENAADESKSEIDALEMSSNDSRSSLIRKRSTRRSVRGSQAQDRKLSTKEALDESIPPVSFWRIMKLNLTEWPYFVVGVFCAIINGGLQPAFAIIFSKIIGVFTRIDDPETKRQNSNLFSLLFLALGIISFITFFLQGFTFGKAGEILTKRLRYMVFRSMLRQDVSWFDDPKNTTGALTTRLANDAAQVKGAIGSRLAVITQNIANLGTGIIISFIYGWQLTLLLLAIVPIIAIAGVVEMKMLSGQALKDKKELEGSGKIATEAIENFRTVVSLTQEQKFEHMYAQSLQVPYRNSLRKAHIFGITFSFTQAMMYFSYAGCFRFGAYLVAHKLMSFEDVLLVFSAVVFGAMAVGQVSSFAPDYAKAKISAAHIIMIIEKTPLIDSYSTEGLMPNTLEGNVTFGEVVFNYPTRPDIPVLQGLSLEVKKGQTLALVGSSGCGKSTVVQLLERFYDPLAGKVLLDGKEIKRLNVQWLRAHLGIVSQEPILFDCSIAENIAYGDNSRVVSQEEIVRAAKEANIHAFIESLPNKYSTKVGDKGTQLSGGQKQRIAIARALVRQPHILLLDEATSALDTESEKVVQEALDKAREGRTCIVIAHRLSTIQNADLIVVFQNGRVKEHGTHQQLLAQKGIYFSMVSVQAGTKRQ
DDE Tn6 FP inh: disrupts Tn6 cyclic peptide binding to fibrin D-Dimer-E complex; Fibrin DD(E) TRITC-Tn6 fluorescence polarization displacement; inhibition, % at 8.3 µM; 0.21% of 370,000 active;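 active means inhibition above a per-campaign cutoff: mean of compounds within control limits plus 3 SD, cut at about 15% in these data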;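 further: 0% = median of all compound wells on the plate and 100% = blocking peptide control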
ABCG2 inh: inhibitors of human ABCG2 transporter, ABCB1 counter-screen; AID 1325; 0.1% of 190,000 active; IgMXP3 cells, JC-1 efflux, flow cytometry; inhibition, % at 6.6 µM;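 active means inhibition above 80%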;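 further: 0% = DMSO and 100% = nicardipine control wells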
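Test system: IgMXP3 (ABCG2) plus far-red-tagged CCRF-Adr (ABCB1) cells / Amount: 3 million cells/mL in well / Reagent: JC-1 transporter substrate / Timing: 10 min compound exposure, 25 °C / Signal: flow cytometry, 530 nm JC-1 signal / Read-out: percent efflux inhibition, scaled nicardipine 100% to DMSO 0% / Benchmarks: nicardipine as high control, DMSO as low control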
Ins promoter up: MIN6 insulin promoter up-regulation; MIN6 insulin promoter-GFP reporter, high-content imaging; stronger effect = higher value; z-score at 5 µM; 0.3% of 190,000 active;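 active means z-score above 3 at 5 µM with at least 500 cells counted in the well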
GRK2 aptamer HTS: human GRK2 inhibition via aptamer displacement; bead flow cytometry, FAM-aptamer displacement from GRK2; inhibition of aptamer binding, % at 10 µM; AID 488847; P25098; 0.59% of 330,000 active;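 active means inhibition of aptamer binding above 40%, roughly 3 SD of noise, on plates passing a quality check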;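 further: median bead fluorescence of bound FAM aptamer so fluorescent compounds give negative values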
GRK2 inh confirm: confirmation of human GRK2 inhibitors displacing RNA aptamer; shares compounds with GRK2 aptamer HTS; bead-bound GRK2, FAM-aptamer displacement, flow cytometry; 4% of 2,000 active; aptamer displacement, % at 10 µM;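 active means aptamer displacement above 40%, near three times the noise of non-fluorescent compounds, on plates passing quality checks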;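 further: negative values mostly reflect intrinsic compound fluorescence rather than true enhancement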
Aptamer quench 1: quenches fluorescent RNA aptamer, GRK2 hit artifact | shares compounds with GRK2 aptamer HTS | Fluorescent RNA aptamer beads, quenching, flow cytometry; stronger effect = higher value | fluorescence change (kMESF span), kMESF (test concentration not listed) | 110 tested, under 10 active;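 active means compounds whose bead fluorescence drops by more than 37 kMESF across the dose range, marking them as dye quenchers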
FAM quench CP1: counter-screen for GRK2 aptamer inhibitors: fluorescent aptamer quenchers; shares compounds with GRK2 aptamer HTS; Carboxyfluorescein RNA aptamer on beads, flow cytometry quenching; stronger effect = lower value; fluorescence response (% of DMSO), % at 10 µM; 2,000 tested, under 10 active;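 active means compounds that quench the bead-bound fluorescent RNA probe, cutting fluorescence to under half of the solvent control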;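 further: counterscreen run without GRK2 so only probe quenching by compound is measured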
GRK2 CP2: confirmation of human GRK2 inhibitors binding RNA aptamer site | shares compounds with GRK2 aptamer HTS | bead-bound GRK2, FAM-aptamer displacement, flow cytometry | inhibition of aptamer binding, % at 10 µM | 360 tested, under 10 active | AID 504782;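 active means inhibition of aptamer binding above 40%, about triple the noise seen with nonglowing compounds, on plates passing quality control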;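 further: negative values mostly come from compounds that fluoresce themselves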
FAM quench CP2: aptamer fluorescence quenching in GRK2 counter-screen; carboxyfluorescein RNA aptamer beads, flow cytometry quenching; stronger effect = lower value; 360 tested, under 10 active; fluorescence response vs DMSO, % at 10 µM; shares compounds with GRK2 aptamer HTS;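 active means response vs DMSO under 50%, meaning signal dropped by over half, treated as fluorescence quencher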;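 further: labelled aptamer on streptavidin beads without GRK2 as a quench counter-screen; 100% = bead fluorescence of DMSO wells and lower means quenching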
The depositor's hits bear a star; / = no result shown. An excerpt weighted towards active compounds, which were near 0.99% of everything screened.

SMILES | DDE Tn7 FP inh | ABCB1 inh | DDE Tn6 FP inh | ABCG2 inh | Ins promoter up | GRK2 aptamer HTS | GRK2 inh confirm | FAM quench CP1 | others
CCOC(=O)CN1C(=O)N(c2ccc(OC)cc2)[C@H]2CC3c4ccccc4C[C@]3(C)[C@@H](C(=O)N(C)C3CCCCC3)C[C@H]21 (some centres undefined) | 6 | / | -5 | / | / | / | / | /
COC(=O)[C@]1(C)CN(C(=O)OC(C)(C)C)C2=C1C(=O)C[C@@](C)(C(=O)OC(C)(C)C)C2 | 0 | / | 3 | / | / | / | / | /
CN(C)CC(=O)N[C@H]1C[C@@H]2O[C@H](CO)CC[C@@H]2O[C@@H]1CCc1ccc(-c2ccc(F)cc2)cc1 | -7 | / | 1 | / | / | / | / | /
O=C(O)c1cc(O)ccc1O | 0 | / | -8 | / | / | / | / | /
O=C(O)c1ccc(NC(=O)c2cccc(S(=O)(=O)Nc3ccc(C(=O)O)cc3)c2)cc1 | -3 | / | 5 | / | / | 1 | / | /
CCOCCCNc1nc2c(C)cccn2c(=O)c1/C=C1\SC(=S)N(C(C)CC)C1=O (centres undefined) | -10 | / | -1 | / | / | 0 | / | /
Cc1ccccc1CN1CCCCC(NC(=O)c2cc(-c3ccccc3)no2)C1=O (centres undefined) | 2 | / | -11 | / | / | / | / | /
O=C(C[n+]1cc(Br)cc2ccccc21)c1ccccc1 | -3 | / | 0 | / | / | 45* | 3 | 105
O=C(CSc1cnc2ccccc2n1)NC1CCCC1 | -1 | 0 | 10 | 1 | 0.46 | 81* | -3 | 98
CC(C)NC(=O)CC1(C(=O)NCc2ccc(Cl)cc2)CCCC1 | -1 | / | -1 | / | / | 50* | / | / | GRK2 CP2=-1;FAM quench CP2=104
CN1CCN(CCCOc2ccc(-c3ccccc3)cc2)CC1 | 9 | / | 10 | / | / | 0 | / | /
Cc1ccc(-c2csc(N(CCCN3CCOCC3)C(=O)c3ccco3)n2)cc1 | -5 | 4 | 1 | 4 | -1.8 | 1 | -3 | 102
COc1ccc(C2=CC(c3ccco3)n3ncnc3N2)cc1 (centres undefined) | / | 0 | / | 1 | 2.5 | / | / | /
CC(C)NC(=O)N[C@@H]1C[C@@H]2O[C@@H](CO)CC[C@@H]2O[C@@H]1CCc1ccc(-c2ccccc2F)cc1 | 6 | / | 3 | / | / | / | / | /
CC(C)Oc1ccc(NC(N)=O)cc1 | -8 | 0 | -7 | 0 | 0.36 | 89* | -2 | 102
Cc1cc(C)cc(C(=O)Nc2cccnc2)c1 | 0 | / | 0 | / | / | 82* | -2 | 99
CN1C(=O)C2(Nc3ccccc3-c3nc4ccccc4n32)c2ccccc21 (centres undefined) | 0 | 2 | -22 | 2 | / | 0 | / | /
Cc1ccc(NC(=S)N2CCC(c3nc4ccccc4s3)CC2)cc1 | -6 | 0 | 4 | 4 | 0.65 | 64* | -6 | 105
COc1cc(C2C3=C(CCCC3=O)Nc3ccc4ncccc4c32)ccc1O (centres undefined) | -7 | 1 | 1 | 9 | 1.5 | 0 | / | /
COC(=O)c1ccccc1Nc1ccccc1 | 2 | 0 | -1 | 2 | 0.24 | 54* | -3 | 97
COc1cc(NCCCCC(C)N)c2nccc(C)c2c1 (centres undefined) | 0 | / | 1 | / | / | / | / | /
Cc1ccc2c(c1)n([O-])c1c([n+]2=O)CCCC1 | 0 | 0 | 7 | 3 | -0.52 | 52* | -5 | 103
O=C1CC(=O)N(Cc2ccco2)C(=S)N1 | / | 0 | / | -1 | 0.9 | 68* | -4 | 99
C[C@@H]1CN([C@@H](C)CO)C(=O)CCCn2cc(nn2)CO[C@H]1CN(C)C(=O)Nc1cccc(Oc2ccccn2)c1 | 9 | / | 4 | / | / | / | / | /
O=C(/C=C/c1ccco1)Nc1ccccc1C(=O)O | 0 | 0 | -1 | 9 | 0.07 | 71* | -4 | 101
SMILES | DDE Tn7 FP inh | ABCB1 inh | DDE Tn6 FP inh | ABCG2 inh | Ins promoter up | GRK2 aptamer HTS | GRK2 inh confirm | FAM quench CP1 | others
COc1ccc2c(Cl)c(C(=O)N/N=C/c3ccc4c(c3)OCO4)sc2c1 | 5 | 0 | 0 | 0 | 0.87 | 0 | / | /
COc1ccc(NC(=O)C(c2ccccc2)n2c(=O)c(-c3ccco3)nc3ccccc32)cc1 (centres undefined) | -3 | / | -2 | / | / | / | / | /
CCN(C(=O)CSc1nnc(-c2cccnc2)n1Cc1ccco1)c1ccccc1 | 3 | / | 4 | / | / | / | / | /
Cc1cc2cc(CNC(=O)c3ccc(Br)o3)ccc2n1C | -2 | / | 15 | / | 1.4 | 73* | 8 | 80
Cc1nnc(SCC(=O)Nc2ccc(S(N)(=O)=O)cc2)n(N)c1=O | 1 | / | -4 | / | / | 30 | -6 | 100
O=C(COC(=O)Cc1cccc(C(F)(F)F)c1)NCc1ccco1 | -1 | / | -1 | / | / | 57* | 32 | 99
COc1ccc(-c2nn(-c3ccccc3)cc2/C=C2/SC(=S)N(CCC(=O)O)C2=O)c(C)c1 | -3 | / | -1 | / | / | 80* | 0 | 98
Cc1noc(C)c1COc1cccc(C(=O)NCc2ccccc2Cl)c1 | -1 | 4 | 1 | 18 | -0.17 | 1 | 2 | 94
CCN(C(=O)COC(=O)CCC(=O)c1ccc(Cl)cc1)c1c(N)n(Cc2ccccc2)c(=O)[nH]c1=O | -1 | / | 3 | / | / | / | / | /
Cc1cccc(C)c1NC(=S)NNc1ncc(C(F)(F)F)cc1Cl | 2 | 0 | -4 | -1 | 0.06 | 48* | -1 | 99
CC(C)Cn1c(N)c(C(=O)NCCN2CCOCC2)c2nc3ccccc3nc21 | -12 | 2 | 0 | 5 | 0.54 | 3 | / | /
Fc1cccc(CNC(=S)OC2CCC23CCC(c2ccccc2)CC3)c1 (centres undefined) | 2 | / | 6 | / | / | / | / | /
O=C(NCc1ccc(C(=O)NC2CCCC2)cc1)c1cccc(Br)c1 | -9 | / | 2 | / | / | / | / | /
CCN1/C(=C/c2ccc3cc(C)ccc3[n+]2CC)Sc2ccc3sccc3c21 | / | / | / | / | / | 84* | 89* | 99 | Aptamer quench 1=67*
COc1ccccc1NC(=O)OCCN1CCCC12CCC(c1ccccc1)CC2 (centres undefined) | 0 | / | 1 | / | / | / | / | /
CNC(=O)c1c[nH]c2ccc(S(=O)(=O)Nc3ccccc3F)cc2c1=O | 2 | / | -2 | / | / | 93* | 8 | 103
